Measurements reported in ChEMBL document CHEMBL4145690, “Rational Design and Structure Validation of a Novel Peptide Inhibitor of the Adenomatous-Polyposis-Coli (APC)-Rho-Guanine-Nucleotide-Exchange-Factor-4 (Asef) Interaction” (J Med Chem, 2018).
The source made the active and inactive calls. The rule behind the calls is not given here. Where a SMILES comes first, the peptide text is derived from it. [ ]: non-standard residue; d: D form. The star is where a group is joined. Ala(2-furyl) = N[C@@H](Cc1ccco1)C(=O)O; Ala(cPr) = N[C@@H](CC1CC1)C(=O)O; Aic = NC1(C(=O)O)Cc2ccccc2C1; Pra = C#CC[C@H](N)C(=O)O; Cbz = O=C(OCc1ccccc1)*

Experiments:
[1] = biological target: T1, Adenomatous polyposis coli protein (Homo sapiens, UniProt P25054); experiment: Binding affinity to APC protein (303 to 739 residues) (unknown origin) incubated for 60 mins followed by probe addition and measured after 60 mins by competitive fluorescence polarization assay
T1 sequence (P25054 whole entry, the tested form may be a part): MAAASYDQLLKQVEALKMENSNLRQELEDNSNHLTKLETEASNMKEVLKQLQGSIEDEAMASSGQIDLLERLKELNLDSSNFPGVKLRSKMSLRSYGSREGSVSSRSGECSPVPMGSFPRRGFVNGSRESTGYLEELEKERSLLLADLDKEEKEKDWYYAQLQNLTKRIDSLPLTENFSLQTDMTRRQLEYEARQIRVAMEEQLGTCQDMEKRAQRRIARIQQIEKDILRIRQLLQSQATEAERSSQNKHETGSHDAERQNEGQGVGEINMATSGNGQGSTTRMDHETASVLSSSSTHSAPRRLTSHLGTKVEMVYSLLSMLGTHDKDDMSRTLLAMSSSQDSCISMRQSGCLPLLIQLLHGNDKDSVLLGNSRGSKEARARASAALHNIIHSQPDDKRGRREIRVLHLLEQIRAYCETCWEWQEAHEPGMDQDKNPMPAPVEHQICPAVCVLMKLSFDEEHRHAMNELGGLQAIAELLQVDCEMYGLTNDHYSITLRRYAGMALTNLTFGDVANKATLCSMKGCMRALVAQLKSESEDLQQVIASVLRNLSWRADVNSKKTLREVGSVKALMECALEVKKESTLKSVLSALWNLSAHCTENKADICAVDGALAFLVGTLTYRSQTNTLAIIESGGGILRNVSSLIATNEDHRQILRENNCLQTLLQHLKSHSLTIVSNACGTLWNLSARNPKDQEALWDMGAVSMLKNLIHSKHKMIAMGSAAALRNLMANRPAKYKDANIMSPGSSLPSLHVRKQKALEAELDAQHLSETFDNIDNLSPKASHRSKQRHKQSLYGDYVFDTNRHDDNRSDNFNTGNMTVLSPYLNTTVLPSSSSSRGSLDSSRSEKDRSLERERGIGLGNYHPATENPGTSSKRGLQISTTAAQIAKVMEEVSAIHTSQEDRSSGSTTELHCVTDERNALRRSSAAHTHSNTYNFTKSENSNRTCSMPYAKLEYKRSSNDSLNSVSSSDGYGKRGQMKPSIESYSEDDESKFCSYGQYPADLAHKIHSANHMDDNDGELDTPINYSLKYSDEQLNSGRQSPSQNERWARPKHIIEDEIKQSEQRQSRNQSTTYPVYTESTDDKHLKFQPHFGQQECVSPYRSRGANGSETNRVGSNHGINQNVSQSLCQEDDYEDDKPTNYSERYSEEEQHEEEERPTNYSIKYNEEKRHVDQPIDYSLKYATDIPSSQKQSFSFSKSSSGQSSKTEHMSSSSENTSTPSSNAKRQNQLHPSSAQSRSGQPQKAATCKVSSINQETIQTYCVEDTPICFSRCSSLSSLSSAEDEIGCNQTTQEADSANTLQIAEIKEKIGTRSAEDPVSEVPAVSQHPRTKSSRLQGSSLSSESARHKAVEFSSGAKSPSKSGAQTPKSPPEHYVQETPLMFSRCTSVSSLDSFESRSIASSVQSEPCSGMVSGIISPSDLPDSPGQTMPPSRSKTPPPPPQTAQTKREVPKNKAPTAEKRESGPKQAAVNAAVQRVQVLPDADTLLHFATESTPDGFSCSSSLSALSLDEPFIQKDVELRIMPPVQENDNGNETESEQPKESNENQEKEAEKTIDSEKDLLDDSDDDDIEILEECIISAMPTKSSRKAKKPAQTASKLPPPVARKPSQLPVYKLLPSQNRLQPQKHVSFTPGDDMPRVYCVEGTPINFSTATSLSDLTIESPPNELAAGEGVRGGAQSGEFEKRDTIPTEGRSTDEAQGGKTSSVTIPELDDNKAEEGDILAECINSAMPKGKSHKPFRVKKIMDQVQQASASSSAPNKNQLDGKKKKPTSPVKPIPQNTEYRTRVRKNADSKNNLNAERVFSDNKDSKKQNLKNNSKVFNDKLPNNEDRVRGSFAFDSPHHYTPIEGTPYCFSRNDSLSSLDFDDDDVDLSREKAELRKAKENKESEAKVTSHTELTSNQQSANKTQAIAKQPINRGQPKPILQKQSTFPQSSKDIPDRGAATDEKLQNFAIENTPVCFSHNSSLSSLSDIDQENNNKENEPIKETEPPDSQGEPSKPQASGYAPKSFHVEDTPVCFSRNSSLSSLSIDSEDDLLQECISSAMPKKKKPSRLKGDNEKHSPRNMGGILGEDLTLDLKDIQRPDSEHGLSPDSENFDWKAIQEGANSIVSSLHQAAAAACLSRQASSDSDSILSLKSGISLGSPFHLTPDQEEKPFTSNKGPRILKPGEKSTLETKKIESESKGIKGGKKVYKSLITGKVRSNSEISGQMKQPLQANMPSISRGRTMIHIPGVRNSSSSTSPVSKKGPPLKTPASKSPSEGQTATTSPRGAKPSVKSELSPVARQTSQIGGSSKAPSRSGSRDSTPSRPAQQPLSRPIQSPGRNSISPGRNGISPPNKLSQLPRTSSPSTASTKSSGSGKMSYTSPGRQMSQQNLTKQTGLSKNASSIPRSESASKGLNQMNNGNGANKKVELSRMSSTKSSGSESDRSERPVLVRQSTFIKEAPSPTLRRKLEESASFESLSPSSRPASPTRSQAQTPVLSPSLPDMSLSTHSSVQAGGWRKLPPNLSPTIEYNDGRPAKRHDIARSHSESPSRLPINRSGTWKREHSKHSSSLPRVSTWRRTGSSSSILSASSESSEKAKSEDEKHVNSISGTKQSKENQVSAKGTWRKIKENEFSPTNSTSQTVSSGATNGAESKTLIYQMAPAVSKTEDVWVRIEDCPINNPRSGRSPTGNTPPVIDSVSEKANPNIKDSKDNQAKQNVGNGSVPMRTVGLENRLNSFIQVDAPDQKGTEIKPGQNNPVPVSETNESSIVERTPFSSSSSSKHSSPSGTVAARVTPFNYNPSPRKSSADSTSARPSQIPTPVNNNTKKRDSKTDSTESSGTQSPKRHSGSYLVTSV
Outline: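 Peptide in DMSO preincubated with protein 60 min at room temperature with shaking; probe added, then 60 min more. Controls: blank, tracer only, complex only. IC50 from dose-response curves, mean of three independent experiments.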

[2] = biological target: T1, Adenomatous polyposis coli protein; experiment: Binding affinity to His-tagged APC (unknown origin) assessed as association constant by surface plasmon resonance assay
Outline: (§1)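 His-APC amine-coupled to a CM5 chip (EDC/NHS; protein in 50 mM Hepes, 300 mM NaCl, 1 mM EDTA, pH 7.5); BSA reference cell. Peptides injected in 0.05 M Hepes pH 7.5 at 30 µL/min; dissociation 6 min; regeneration with glycine-HCl pH 2.0. Kinetic constants fitted to a 1:1 Langmuir model.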

[3] = biological target: T1, Adenomatous polyposis coli protein; experiment: Binding affinity to His-tagged APC (unknown origin) assessed as dissociation constant by surface plasmon resonance assay; outline: as §1
[4] = biological target: T1, Adenomatous polyposis coli protein; experiment: Binding affinity to His-tagged APC (unknown origin) assessed as residence time by surface plasmon resonance assay; outline: as §1
[5] = biological target: T1, Adenomatous polyposis coli protein; experiment: Binding affinity to His-tagged APC (unknown origin) by surface plasmon resonance assay; outline: as §1
[6] = biological target: T1, Adenomatous polyposis coli protein; experiment: Reversible binding affinity to His-tagged APC (unknown origin) by surface plasmon resonance assay; outline: as §1
[7] = biological target: T1, Adenomatous polyposis coli protein; experiment: Binding affinity to APC (unknown origin) assessed as induction of blue shifts in fluorescence for APC-compound complexes at 35 uM incubate fro 30 mins by tryptophan fluorescence measurements assay
Outline: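 APC protein (5 µM) alone or with peptide at 35 µM in 50 mM Hepes pH 7.5, 300 mM NaCl, 1 mM EDTA, 50 µL. Incubated 30 min at room temperature with gentle shaking. Tryptophan excited at 280 nm; emission scanned 300–500 nm. Run in triplicate.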

[8] = biological target: T1, Adenomatous polyposis coli protein; experiment: Binding affinity to APC (unknown origin) assessed as association constant at 30 degC by ITC method
Outline: (§2)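 ITC in 50 mM HEPES pH 7.5, 300 mM NaCl, 1 mM EDTA at 30 °C. Titrations were repeated three times. Kd, ΔG, ΔH and −TΔS are averages of the three independent experiments. L/P ratio gives sites per APC.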

[9] = biological target: T1, Adenomatous polyposis coli protein; experiment: Binding affinity to APC (unknown origin) at 30 degC by ITC method; outline: as §2
[10] = biological target: T1, Adenomatous polyposis coli protein; experiment: Binding affinity to APC (unknown origin) at 37 degC by ITC method
Outline: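 ITC at 37 °C in 50 mM HEPES pH 7.5, 300 mM NaCl, 1 mM EDTA. Titrations were repeated three times.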

APC/Asef (Homo sapiens) [11] = biological target: T2, APC/Asef (Homo sapiens) (UniProt P25054+Q9NR80); experiment: Inhibition of Flag-APC (303 to 876 residues) (unknown origin) /HA-Asef (170 to 632 residues) (unknown origin) interaction expressed in HEK293T cell lysates at 10 uM incubated for 2 hrs by coimmunoprecipitation assay
Outline: (§3)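 HEK293T cells co-transfected with Flag-APC (303–876) and HA-Asef (170–632); lysed in RIPA after 24 h and lysate cleared. Supernatant incubated with compound (2 or 10 µM) or DMSO for 2 h at 4 °C, then anti-FLAG M2 gel overnight at 4 °C. Beads washed and proteins analysed by western blot (anti-HA, anti-Flag), single experiment.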

[12] = biological target: T1, Adenomatous polyposis coli protein; experiment: Binding affinity to APC (unknown origin) assessed as intramolecular hydrogen bond formation by 1H nuclear magnetic resonance based hydrogen-deuterium-exchange assay
APC/Asef (Homo sapiens) [13] = biological target: T2, APC/Asef (Homo sapiens); experiment: Inhibition of Flag-APC (303 to 876 residues) (unknown origin) /HA-Asef (170 to 632 residues) (unknown origin) interaction expressed in HEK293T cell lysates incubated for 2 hrs by coimmunoprecipitation assay; outline: as §3

In the case of `CC(C)C[C@H](NC(=O)[C@H](C)NC(=O)[C@H](CCC(=O)O)NC(=O)CNC(=O)[C@H](C)NC(=O)OCc1ccccc1)C(=O)N[C@@H](Cc1ccc(O)cc1)C(=O)N[C@@H](CCC(=O)O)C(N)=O` (Cbz-AGEALYE-NH2), the IC50 [1] is reported as 1090 nM, the K [2] is reported as 1.92 ×10⁵ /M/s and the K [3] is reported as 8.2 ×10⁻² /s. The TIME [4] was 0.00333 h, the Kd [5] was 430 nM and the Activity [6] was “Dose-dependent effect”. The Activity [7] was “Active”, the K [8] was 4.71 ×10⁶ /M and the Kd [9] was 210 nM. The Kd [10] was 1800 nM and the inhibition (APC/Asef (Homo sapiens) [11]) was “Active”.
`CC(C)C[C@H](NC(=O)[C@H](CO)NC(=O)[C@H](CCC(=O)O)NC(=O)CNC(=O)[C@H](C)NC(=O)OCc1ccccc1)C(=O)N[C@@H](Cc1ccc(O)cc1)C(=O)N[C@@H](CCC(=O)O)C(N)=O` (Cbz-AGESLYE-NH2) gave an IC50 [1] of 250 nM, a K [2] of 3.05 ×10⁵ /M/s and a K [3] of 6.7 ×10⁻² /s. For the same compound, the TIME [4] was 0.00417 h, the Kd [5] was 220 nM and the inhibition [6] was “Dose-dependent effect”. The Activity [12] was “Active”, the Activity [7] was “Active” and the K [8] was 8.21 ×10⁷ /M. For the same compound, the Kd [9] was 12 nM, the Kd [10] was 210 nM and the inhibition (APC/Asef (Homo sapiens) [13]) was “Dose-dependent effect”.
Compound `C[C@H](NC(=O)OCc1ccccc1)C(=O)NCC(=O)N[C@@H](CCC(=O)O)C(=O)N[C@@H](CO)C(=O)NC1(C(=O)N[C@@H](Cc2ccc(O)cc2)C(=O)N[C@@H](CCC(=O)O)C(N)=O)Cc2ccccc2C1` (Cbz-AGES[Aic]YE-NH2) has an IC50 [1] of 25600 nM.
With `C#CC[C@H](NC(=O)[C@H](CO)NC(=O)[C@H](CCC(=O)O)NC(=O)CNC(=O)[C@H](C)NC(=O)OCc1ccccc1)C(=O)N[C@@H](Cc1ccc(O)cc1)C(=O)N[C@@H](CCC(=O)O)C(N)=O` (Cbz-AGES[Pra]YE-NH2) the IC50 [1] was 30800 nM.
Work on `C[C@H](NC(=O)OCc1ccccc1)C(=O)NCC(=O)N[C@@H](CCC(=O)O)C(=O)N[C@@H](CO)C(=O)N[C@@H](CC1CC1)C(=O)N[C@@H](Cc1ccc(O)cc1)C(=O)N[C@@H](CCC(=O)O)C(N)=O` (Cbz-AGES[Ala(cPr)]YE-NH2) yielded an IC50 [1] of 1260 nM.
`CC(C)C[C@H](NC(=O)[C@H](CS)NC(=O)[C@H](CCC(=O)O)NC(=O)CNC(=O)[C@H](C)NC(=O)OCc1ccccc1)C(=O)N[C@@H](Cc1ccc(O)cc1)C(=O)N[C@@H](CCC(=O)O)C(N)=O` (Cbz-AGECLYE-NH2) was tested, and the IC50 [1] was 1510 nM.
`C[C@H](NC(=O)OCc1ccccc1)C(=O)NCC(=O)N[C@@H](CCC(=O)O)C(=O)N[C@@H](CO)C(=O)N[C@@H](Cc1ccco1)C(=O)N[C@@H](Cc1ccc(O)cc1)C(=O)N[C@@H](CCC(=O)O)C(N)=O` (Cbz-AGES[Ala(2-furyl)]YE-NH2) was tested, and the IC50 [1] was 6950 nM.
In the case of `C[C@H](NC(=O)OCc1ccccc1)C(=O)NCC(=O)N[C@@H](CCC(=O)O)C(=O)N[C@@H](CO)C(=O)N[C@@H](Cc1c[nH]c2ccccc12)C(=O)N[C@@H](Cc1ccc(O)cc1)C(=O)N[C@@H](CCC(=O)O)C(N)=O` (Cbz-AGESWYE-NH2), the IC50 [1] is reported as 10500 nM.
